The values that follow come from ChEMBL document CHEMBL4184133, “Chemical Constituents and Anti-inflammatory Principles from the Fruits of Forsythia suspensa” (J Nat Prod, 2017).

Values after ≈ are worked out from the molar mass of the structure shown.

The term IC50 denotes the concentration that gives 50% inhibition. By inhibition is commonly meant the share of the control response that was lost under treatment.

The test system of the first assay is Neutrophil. In words: Anti-inflammatory activity in human neutrophils assessed as inhibition of fMLP/CB-induced elastase release pre-incubated for 5 mins before fMLP/CB stimulation using MeO-Suc-Ala-Ala-Pro-Val-pnitroanilide as substrate. The assay is classed as functional, cell-based. Summed up:
(§1)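 Neutrophils were isolated by dextran sedimentation, Ficoll Hypaque centrifugation and hypotonic lysis of erythrocytes, then held in Ca2+-free HBSS pH 7.4 at 4 °C. Cells at 6 × 10^5/mL with 100 μM substrate were equilibrated 2 min at 37 °C and given compound or 0.1% DMSO vehicle for 5 min. They were activated with 100 nM fMLP plus 0.5 μg/mL cytochalasin B, and A405 was monitored continuously. Release is expressed as percent of the drug-free activated control. Mean ± SD.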
For `CC(=O)OC1CC[C@]2(C)[C@H]3CC[C@@H]4[C@@H]([C@]5(C)CCC(=O)O5)CC[C@@]4(C)[C@]3(C)CC[C@H]2C1(C)C` (stereo partly specified), the IC50 was over 10 µg/mL.
As for `COc1cc(C[C@H]2COC(=O)[C@@H]2Cc2ccc(O)c(OC)c2)ccc1O` [MATAIRESINOL], the IC50 was 7.3 µg/mL (≈ 20.4 µM) and the inhibition result was “Dose-dependent effect”.
On to `COC1CC[C@@](C)([C@H]2CC[C@]3(C)[C@@H]2CC[C@@H]2[C@@]4(C)CCC(OC(C)=O)C(C)(C)[C@@H]4CC[C@]23C)O1` (stereo partly specified), for which the IC50 was over 10 µg/mL.
For `CC1=C(CC/C(C)=C/C(=O)O)[C@@]2(C)CCC[C@@](C)(CO)[C@@H]2CC1=O`, the half-inhibitory concentration (IC50) was over 10 µg/mL.
For `C=C1CC[C@H]2C(C)(C)C(=O)CC[C@]2(C)[C@H]1CC/C(C)=C/C(=O)O`, the half-maximal inhibitory concentration (IC50) was over 10 µg/mL.
The same measure, in the same setting: then `CNC(=O)c1cc(Oc2ccc(NC(=O)Nc3ccc(Cl)c(C(F)(F)F)c3)cc2)ccn1` [SORAFENIB], with 0.9 µg/mL (≈ 1.94 µM).
In the case of `C=C(C)[C@@H]1CC[C@]2(C(=O)O)CC[C@]3(C)C(CCC4[C@@]5(C)C[C@@H](O)[C@H](O)C(C)(C)C5CC[C@]43C)C12` (stereo partly specified), the IC50 turned out to be 1.9 µg/mL (≈ 4.02 µM) and the inhibition entry was “Dose-dependent effect”.
As to `O=C(Cc1ccc(O)cc1)OC[C@H]1CC[C@@H]2C(C(=O)O)=CO[C@@H](O[C@@H]3O[C@H](CO)[C@@H](O)[C@H](O)[C@H]3O)[C@H]12`, the half-maximal inhibitory concentration (IC50) is over 10 µg/mL.
Take `C=C1CC[C@H]2[C@@](C)(CO)CCC[C@]2(C)[C@H]1CC/C(C)=C\C(=O)O`: the IC50 was over 10 µg/mL.
On to `C/C(=C\C(=O)O)CC[C@@]1(C)[C@H](C)CC[C@]2(C)C(C(=O)O)=CCC[C@H]12`, for which the concentration for half-maximal inhibition (IC50) was over 10 µg/mL.
In the case of `COc1cc([C@H]2OC[C@H]3[C@@H]2CO[C@H]3c2ccc(OC)c(OC)c2)ccc1O` [PHILLYGENIN], the half-maximal inhibitory concentration (IC50) is over 10 µg/mL.
As to `COc1cc([C@H]2OC[C@H]3[C@@H]2CO[C@H]3c2ccc(O)c(OC)c2)ccc1O` [PINORESINOL], the half-inhibitory concentration (IC50) is over 10 µg/mL.
For `C=C1CCC2[C@@](C)(CO)CCC[C@]2(C)[C@H]1CC/C(C)=C/C(=O)O` (stereo partly specified), the 50% inhibitory concentration (IC50) was over 10 µg/mL.

A further assay concerns Neutrophil. In words: Anti-inflammatory activity in human neutrophils assessed as inhibition of fMLP/CB-induced elastase release at 10 ug/ml pre-incubated for 5 mins before fMLP/CB stimulation using MeO-Suc-Ala-Ala-Pro-Val-pnitroanilide as substrate. The assay is classed as functional. Summed up: as §1
In the case of `COc1cc(C[C@H]2COC(=O)[C@@H]2Cc2ccc(O)c(OC)c2)ccc1O` [MATAIRESINOL], the inhibition at 10 µg/mL is over 50%.
On to `C=C(C)[C@@H]1CC[C@]2(C(=O)O)CC[C@]3(C)C(CCC4[C@@]5(C)C[C@@H](O)[C@H](O)C(C)(C)C5CC[C@]43C)C12` (stereo partly specified), for which the inhibition at 10 µg/mL is over 50%.

For a further assay, the system named is Neutrophil. In words: Anti-inflammatory activity in human neutrophils assessed as inhibition of fMLP/CB-induced superoxide anion generation by measuring superoxide dismutase SOD-inhibitable ferricytochrome c reduction incubated for 5 mins before fMLP/CB stimulation for 3 mins by spectrophotometry. The assay is classed as functional, cell-based. Summed up:
(§2)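 Same neutrophil preparation. Cells at 6 × 10^5/mL with 0.5 mg/mL ferricytochrome c and 1 mM Ca2+ were equilibrated 2 min at 37 °C and given compound or 0.1% DMSO for 5 min. Cytochalasin B (1 μg/mL) was added, then 100 nM fMLP. A550 was monitored continuously with stirring. Superoxide was calculated from the difference with versus without SOD (100 U/mL) using ε = 21.1/mM/10 mm. IC50 values are mean ± SD, n = 3.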
As to `CC(=O)OC1CC[C@]2(C)[C@H]3CC[C@@H]4[C@@H]([C@]5(C)CCC(=O)O5)CC[C@@]4(C)[C@]3(C)CC[C@H]2C1(C)C` (stereo partly specified), the IC50 was over 10 µg/mL.
As to `COc1cc(C[C@H]2COC(=O)[C@@H]2Cc2ccc(O)c(OC)c2)ccc1O` [MATAIRESINOL], the 50% inhibitory concentration (IC50) was determined as 4.3 µg/mL (≈ 12 µM) and the inhibition entry is “Dose-dependent effect”.
Take `COC1CC[C@@](C)([C@H]2CC[C@]3(C)[C@@H]2CC[C@@H]2[C@@]4(C)CCC(OC(C)=O)C(C)(C)[C@@H]4CC[C@]23C)O1` (stereo partly specified): the IC50 is over 10 µg/mL.
As to `CC1=C(CC/C(C)=C/C(=O)O)[C@@]2(C)CCC[C@@](C)(CO)[C@@H]2CC1=O`, the IC50 was over 10 µg/mL.
For `C=C1CC[C@H]2C(C)(C)C(=O)CC[C@]2(C)[C@H]1CC/C(C)=C/C(=O)O`, the IC50 is over 10 µg/mL.
Regarding `CNC(=O)c1cc(Oc2ccc(NC(=O)Nc3ccc(Cl)c(C(F)(F)F)c3)cc2)ccn1` [SORAFENIB], the IC50 was 1.5 µg/mL (≈ 3.23 µM).
As to `C=C(C)[C@@H]1CC[C@]2(C(=O)O)CC[C@]3(C)C(CCC4[C@@]5(C)C[C@@H](O)[C@H](O)C(C)(C)C5CC[C@]43C)C12` (stereo partly specified), the IC50 was determined as 0.8 µg/mL (≈ 1.69 µM) and the inhibition result was “Dose-dependent effect”.
On to `O=C(Cc1ccc(O)cc1)OC[C@H]1CC[C@@H]2C(C(=O)O)=CO[C@@H](O[C@@H]3O[C@H](CO)[C@@H](O)[C@H](O)[C@H]3O)[C@H]12`, for which the 50% inhibitory concentration (IC50) was over 10 µg/mL.
Regarding `C=C1CC[C@H]2[C@@](C)(CO)CCC[C@]2(C)[C@H]1CC/C(C)=C\C(=O)O`, the IC50 came out at 2.5 µg/mL (≈ 7.8 µM).
For the compound `C/C(=C\C(=O)O)CC[C@@]1(C)[C@H](C)CC[C@]2(C)C(C(=O)O)=CCC[C@H]12`, the IC50 is over 10 µg/mL.
On to `COc1cc([C@H]2OC[C@H]3[C@@H]2CO[C@H]3c2ccc(OC)c(OC)c2)ccc1O` [PHILLYGENIN], for which the IC50 came out at 6.4 µg/mL (≈ 17.2 µM) and the inhibition entry was “Dose-dependent effect”.
On the same counts, the results for `COc1cc([C@H]2OC[C@H]3[C@@H]2CO[C@H]3c2ccc(O)c(OC)c2)ccc1O` [PINORESINOL] are 3.4 µg/mL (≈ 9.49 µM) and “Dose-dependent effect”.
Turning to `C=C1CCC2[C@@](C)(CO)CCC[C@]2(C)[C@H]1CC/C(C)=C/C(=O)O` (stereo partly specified), the IC50 was 7.4 µg/mL (≈ 23.1 µM) and the inhibition result is “Dose-dependent effect”.

For a further assay, the system named is Neutrophil. In words: Anti-inflammatory activity in human neutrophils assessed as inhibition of fMLP/CB-induced superoxide anion generation by measuring superoxide dismutase SOD-inhibitable ferricytochrome c reduction at 10 ug/ml incubated for 5 mins before fMLP/CB stimulation for 3 mins by spectrophotometry. The assay is classed as functional. Summed up:
as §2
Consider `COc1cc(C[C@H]2COC(=O)[C@@H]2Cc2ccc(O)c(OC)c2)ccc1O` [MATAIRESINOL], for which the inhibition at 10 µg/mL is over 50%.
Still for that read-out and setting: the same measure for `C=C(C)[C@@H]1CC[C@]2(C(=O)O)CC[C@]3(C)C(CCC4[C@@]5(C)C[C@@H](O)[C@H](O)C(C)(C)C5CC[C@]43C)C12` (stereo partly specified): over 50%; for `C=C1CC[C@H]2[C@@](C)(CO)CCC[C@]2(C)[C@H]1CC/C(C)=C\C(=O)O`: over 50%.
`COc1cc([C@H]2OC[C@H]3[C@@H]2CO[C@H]3c2ccc(OC)c(OC)c2)ccc1O` [PHILLYGENIN]: the inhibition at 10 µg/mL is over 50%.
Same read-out and setting: the same measure for `COc1cc([C@H]2OC[C@H]3[C@@H]2CO[C@H]3c2ccc(O)c(OC)c2)ccc1O` [PINORESINOL]: over 50%; for `C=C1CCC2[C@@](C)(CO)CCC[C@]2(C)[C@H]1CC/C(C)=C/C(=O)O` (stereo partly specified): over 50%.
